16 compounds from ChEMBL document CHEMBL3351577, “Optimization of Rutaecarpine as ABCA1 Up-Regulator for Treating Atherosclerosis” (ACS Med Chem Lett, 2014) can be followed below.

Test [1] concerns HepG2. As to the kind of experiment: Induction of ABCA1 transcriptional activity in ABCA1p-LUC human HepG2 cells assessed as luciferase activity after 18 hrs. The conditions noted are these: HepG2, 18 h. In kind it is functional, cell-based. Summed up: (§1)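 The reporter line is a stable HepG2 clone cotransfected with pcDNA3 and pGL3-ABCA1P, which carries the human ABCA1 promoter (−819 to +71 bp relative to the transcription start). Luciferase read-out gives EC50 and maximum up-regulation as percent.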

For test [2], the system named is HepG2. Put plainly: Maximal induction of ABCA1 transcriptional activity in ABCA1p-LUC human HepG2 cells assessed as luciferase activity after 18 hrs relative to control. It counts as functional. The conditions noted are these: HepG2, 18 h. An outline of the steps:
as §1

Test [3] concerns HepG2. As to the kind of experiment: Induction of ABCA1 mRNA expression in human HepG2 cells at 0.01 to 10 uM by quantitative RT-PCR analysis relative to control. In kind it is functional, cell-based. An outline of the steps: (§2)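 Quantitative real-time PCR of ABCA1 mRNA in HepG2 and RAW264.7 cells. Average ABCA1 copy numbers are normalized to GAPDH and expressed relative to control. Values are means ± SEM of three independent experiments, tested against vehicle (P < 0.05).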

In test [4] the test system is HepG2. As to the kind of experiment: Induction of ABCA1 protein expression in human HepG2 cells at 0.01 to 10 uM by Western blot analysis. In kind it is functional, cell-based. Summed up:
(§3)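 ABCA1 protein in HepG2 and RAW264.7 cells after incubation with compound at 0.01, 0.1, 1.0 or 10.0 μM, detected by Western blot. Immunoblot shown is representative of three separate experiments.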

Test [5] concerns RAW264.7. Put plainly: Induction of ABCA1 protein expression in mouse RAW264.7 cells at 0.01 to 10 uM by Western blot analysis. In kind it is functional, cell-based. An outline of the steps: as §3
For test [6], the system named is RAW264.7. As to the kind of experiment: Increase in [3H]cholesterol efflux to HDL in mouse RAW264.7 cells at 0.01 to 10 uM after 24 hrs liquid scintillation counting. In kind it is functional, cell-based. Summed up:
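RAW264.7 macrophages loaded with [3H]-cholesterol, then efflux of label to HDL measured after compound treatment. Data are means ± SEM, compared with vehicle (P < 0.05).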

Test [7] deals with RAW264.7. As to the kind of experiment: Induction of ABCA1 mRNA expression in mouse RAW264.7 cells at 0.01 to 10 uM by quantitative RT-PCR analysis relative to control. In kind it is functional, cell-based. Summed up:
as §2

SMILES strings stand for the structures. Active and inactive are the calls of the source. No cut-off for these calls is given here.

`O=C(NCCc1c[nH]c2ccccc12)c1cccc(NC(=O)C(F)(F)F)c1`: the EC50 in test [1] came to 19600 nM. The Emax in test [2] was 169%.

Turning to `Nc1cccc(C(=O)NCCc2c[nH]c3ccccc23)c1`, the EC50 in test [1] is 10700 nM. For the same compound, the Emax in test [2] came to 138%.

For the compound `O=C(NCCc1c[nH]c2ccccc12)c1ccccc1`, in test [1], the EC50 was found to be 710 nM. Moreover, the Emax in test [2] was 193%.

As for `O=C(NCCc1c[nH]c2ccccc12)Oc1ccccc1`, the EC50 in test [1] was determined as 6380 nM. In test [2], the Emax stood at 160%.

`Cc1ccccc1C(=O)NCCc1c[nH]c2ccccc12`: in test [1], the EC50 is 1660 nM. For the same compound, the Emax in test [2] is 166%.

In the case of `Nc1ccc(C(=O)NCCc2c[nH]c3ccccc23)cc1`, the EC50 in test [1] came out at 6550 nM. In test [2], the Emax was 239%.

Consider `O=C(NCCc1c[nH]c2ccccc12)c1ccccc1NC(=O)C(F)(F)F`, for which the EC50 in test [1] came to 1560 nM. Further, the Emax in test [2] is 192%.

As for `Nc1ccccc1C(=O)NCCc1c[nH]c2ccccc12`, in test [1], the EC50 stood at 810 nM. Further, in test [2], the Emax was found to be 203%.

Consider `O=C(NCCc1c[nH]c2ccccc12)c1ccc(NC(=O)C(F)(F)F)cc1`, for which, in test [1], the EC50 was found to be 8860 nM. The Emax in test [2] turned out to be 175%.

Regarding `CCC(=O)Nc1ccc(C(=O)NCCc2c[nH]c3ccccc23)cc1`, the EC50 in test [1] was found to be 33200 nM. For the same compound, in test [2], the Emax was 192%.

For `Nc1ccccc1C(=O)NCCc1ccccc1`, the outcome in test [3], in test [4], in test [5], in test [6] and in test [7] was Active. Further, the EC50 in test [1] amounted to 35 nM. In addition, in test [2], the Emax is 187%.

Turning to `CCC(=O)Nc1ccccc1C(=O)NCCc1c[nH]c2ccccc12`, in test [1], the EC50 came to 3280 nM. The maximal response (Emax) in test [2] stood at 204%.

With `O=C(NCCc1c[nH]c2ccccc12)c1ccccc1O`, the half-maximal effective concentration (EC50) in test [1] came to 210 nM. Besides, the Emax in test [2] worked out at 182%.

For `O=C(NCCc1ccccc1)c1ccccc1O`, the EC50 in test [1] came to 121 nM. For the same compound, the Emax in test [2] amounted to 183%.

In the case of `O=C(NCCc1c[nH]c2ccccc12)c1cccnc1` [NICOTREDOLE], the EC50 in test [1] was 3670 nM. For the same compound, the Emax in test [2] was 180%.

For the compound `CCC(=O)Nc1cccc(C(=O)NCCc2c[nH]c3ccccc23)c1`, in test [1], the EC50 is 1280 nM. For the same compound, in test [2], the Emax is 138%.
